Test results from ChEMBL document CHEMBL1145499, “Asiatic acid and corosolic acid enhance the susceptibility of Pseudomonas aeruginosa biofilms to tobramycin” (2007).

Columns and labels:
Format in all cases: functional
Pseudomonas aeruginosa [1] = assay: Antibacterial activity against Pseudomonas aeruginosa PAO1
Pseudomonas aeruginosa [2] = assay: Antibacterial activity against Pseudomonas aeruginosa PAO1 assessed as log reduction of bacterial count at 50 ug/ml by rotating disk reactor method
Pseudomonas aeruginosa [3] = assay: Antibacterial activity against Pseudomonas aeruginosa PAO1 assessed as log reduction of bacterial count at 100 ug/ml by rotating disk reactor method
Procedure, shortened: (§1)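 Rotating disk reactor (~200 rpm, 180 ml, 60-min residence, ca. 26°C) with polystyrene coupons and P. aeruginosa PAO1 inoculated per ASTM E-2196-02. Biofilms were grown 24 h in batch, then 24 h under flow. Compound was added to ~100 µg/ml final (ethanol or DMSO vehicle) for 24 h in batch. Coupons then received 100 µg/ml tobramycin or PBS for 2 h at room temperature. LR = negative-control mean log10 CFU/cm2 minus treated mean, three coupons per set.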

Pseudomonas aeruginosa [4] = assay: Antibacterial activity against Pseudomonas aeruginosa PAO1 assessed as log reduction of bacterial count at 100 ug/ml by CDC biofilm reactor method
Procedure, shortened: (§2)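 CDC-type biofilm reactor with PAO1 on polystyrene coupons, grown 24 h batch then 24 h continuous flow. Medium was fed at 13 ml/min, giving ~27 min residence. Coupon treatments, inoculum, medium and analysis matched the rotating disk runs: sonication, plate counts, log10 CFU/cm2, and log reduction against untreated control.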

Pseudomonas aeruginosa [5] = assay: Antibacterial activity against Pseudomonas aeruginosa PAO1 assessed as log reduction of bacterial count by rotating disk reactor method; procedure, shortened: as §1
Pseudomonas aeruginosa [6] = assay: Antibacterial activity against Pseudomonas aeruginosa PAO1 assessed as log reduction of bacterial count at 10 ug/ml by rotating disk reactor method
Pseudomonas aeruginosa [7] = assay: Antibacterial activity against Pseudomonas aeruginosa PAO1 assessed as log reduction of bacterial count at 50 ug/ml by CDC biofilm reactor method; procedure, shortened: as §2

Row | SMILES | MIC (Pseudomonas aeruginosa [1]) [µg/mL] | Activity (Pseudomonas aeruginosa [2]) | Activity (Pseudomonas aeruginosa [3]) | Activity (Pseudomonas aeruginosa [4]) | Activity (Pseudomonas aeruginosa [5]) | Activity (Pseudomonas aeruginosa [6]) | Activity (Pseudomonas aeruginosa [7])
1 | C[C@H]1[C@H](C)CC[C@]2(C(=O)O)CC[C@]3(C)C(=CC[C@@H]4[C@@]5(C)C[C@@H](O)[C@H](O)C(C)(C)[C@@H]5CC[C@]43C)[C@H]12 [COROSOLIC ACID] | > 128 | -0.04 | 0.02 | 0.7 | – | – | –
2 | O=C(O)c1cn(C2CC2)c2cc(N3CCNCC3)c(F)cc2c1=O [CIPROFLOXACIN] | ≥ 1 | – | – | – | -0.29 | – | –
3 | NC[C@H]1O[C@H](O[C@H]2[C@H](O)[C@@H](O[C@H]3O[C@H](CO)[C@@H](O)[C@H](N)[C@H]3O)[C@H](N)C[C@@H]2N)[C@H](N)C[C@@H]1O [TOBRAMYCIN] | – | 0.78 | 1.36 | – | 0.4 | 1.51 | –
4 | C[C@H]1[C@H](C)CC[C@]2(C(=O)O)CC[C@]3(C)C(=CC[C@@H]4[C@@]5(C)C[C@@H](O)[C@H](O)[C@@](C)(CO)[C@@H]5CC[C@]43C)[C@H]12 [ASIATIC ACID] | ≥ 128 | 0.12 | 0.19 | – | – | 0.14 | 0.8
